The subject of one series is NCI-H460. Kind of series: Cytotoxicity against human NCI-H460 cells after 3 days by MTT assay. The format is functional, cell-based. Particulars: NCI-H460, 72 h. The procedure, abridged: (§1)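 Cells grown in RPMI 1640 with 10% fetal calf serum, plated at 2 × 10^4 cells, held 12 h at 37 °C in 5% CO2, then exposed to test sample for 3 days at 37 °C. MTT added for 4 h, formazan dissolved in DMSO, absorbance read at 570 nm. IC50 taken as 50% growth inhibition relative to untreated control; each experiment run at least 3 times.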

The nature of series [1]: Toxicity in ip dosed mouse assessed as mortality after 24 hrs. The format is organism-based. The settings on record: in vivo. Summed up:
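Lorke two-phase design in mice, single intraperitoneal dose per group. Phase 1: three groups of three animals, each group one dose, observed 24 h for mortality and general behaviour. Phase 2: 3–4 groups of one mouse, doses chosen from phase 1 findings, observed 24 h. LD50 taken as geometric mean of lowest lethal dose and highest non-lethal dose; reported in mg/kg.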

In a further series the test system is GOTO. As to the kind of experiment: Cytotoxicity against human GOTO cells after 3 days by MTT assay. The format is functional, cell-based. Particulars: 72 h. Summed up: as §1
For a further series, the system named is NB1. Kind of series: Cytotoxicity against human NB-1 cells after 3 days by MTT assay. The format is functional, cell-based. The settings on record: NB1, 72 h. The procedure, abridged: as §1
Series [2] can be described thus: Cytotoxicity against human RKOp27 cells after 3 days by MTT assay. The format is functional, cell-based. Particulars: RKOp27, 72 h. The procedure, abridged: as §1
For a further series, the system named is SF-268. Kind of series: Cytotoxicity against human SF268 cells after 3 days by MTT assay. The format is functional, cell-based. The settings on record: SF-268, 72 h. Summed up: as §1
A further series relates to KB. Kind of series: Cytotoxicity against human KB cells after 3 days by MTT assay. The format is functional, cell-based. The settings on record: 72 h. Summed up: as §1
Another series concerns G-361. Kind of series: Cytotoxicity against human G361 cells after 3 days by MTT assay. The format is functional, cell-based. The settings on record: G-361, 72 h. Summed up: as §1
A further series relates to SK-MEL-28. As to the kind of experiment: Cytotoxicity against human SK-MEL-28 cells after 3 days by MTT assay. The format is functional, cell-based. Particulars: SK-MEL-28, 72 h. Summed up: as §1
The subject of the next series is SK-OV-3. Kind of series: Cytotoxicity against human SKOV3 cells after 3 days by MTT assay. The format is functional, cell-based. Particulars: SK-OV-3, 72 h. Summed up: as §1
A further series relates to K562. As to the kind of experiment: Cytotoxicity against human K562 cells after 3 days by MTT assay. The format is functional, cell-based. The settings on record: K562, 72 h. Summed up:
as §1

Another series relates to U-937. As to the kind of experiment: Cytotoxicity against human U937 cells after 3 days by MTT assay. The format is functional, cell-based. Particulars: U-937, 72 h. Summed up: as §1
The test system of the next series is HL-60. As to the kind of experiment: Cytotoxicity against human HL60 cells after 3 days by MTT assay. Particulars: HL-60, 72 h. The format is functional, cell-based.

Take `Cc1ccc(S(=O)(=O)N2CCN(c3nc(SCc4nc5ccccc5[nH]4)nc(-c4ccccc4)c3C#N)CC2)cc1`: the 50% inhibitory concentration (IC50) with NCI-H460 was 22.7 nM; in the series with GOTO, 4.38 nM; with NB1, 6.75 nM; in series [2], 2.5 nM; with SF-268 it was 7.81 nM; in the series with KB, 3.28 nM. Further, the IC50 in the series on G-361 came out at 4.38 nM; with SK-MEL-28, 4.38 nM; in the series on SK-OV-3, 4.54 nM; with K562, 11.3 nM; in the series with U-937, 4.1 nM; with HL-60, 4.23 nM. In addition, in series [1], the LD50 at 24 h was 345 mg/kg.
On to `N#Cc1c(-c2ccccc2)nc(SCc2nc3ccccc3[nH]2)nc1N1CCN(C(=O)c2ccc([N+](=O)[O-])cc2)CC1`, for which the IC50 with NCI-H460 came out at 4.46 nM; in the series with GOTO it was 5.81 nM; in the series on NB1, 13.2 nM; in [2], 7.81 nM; in the series with SF-268 it was 5.81 nM; with KB, 7.35 nM. Moreover, the half-maximal inhibitory concentration (IC50) in the series with G-361 came to 2.4 nM; in the series with SK-MEL-28, 2.77 nM; in the series with SK-OV-3, 8.62 nM; in the series with K562, 4.38 nM; in the series with U-937, 5.2 nM; in the series with HL-60 it was 2.9 nM. Besides, the LD50 at 24 h in series [1] turned out to be 327 mg/kg.
As to `N#Cc1c(-c2ccccc2)nc(SCc2nc3ccccc3[nH]2)nc1N1CCN(S(=O)(=O)c2ccccc2[N+](=O)[O-])CC1`, the IC50 came out at 3.7 nM in the series with NCI-H460; 3 nM with GOTO; 2.5 nM with NB1; 5.6 nM in [2]; 3 nM in the series on SF-268; 4.44 nM in the series on KB. The IC50 with G-361 is 9.6 nM; with SK-MEL-28 it was 8.9 nM; with SK-OV-3, 3.2 nM; with K562, 14.7 nM; in the series with U-937, 3.28 nM; in the series on HL-60 it was 2.77 nM. Besides, the 50% lethal dose (LD50) at 24 h in series [1] is 325 mg/kg.
`N#Cc1c(-c2ccccc2)nc(SCc2nc3ccccc3[nH]2)nc1N1CCN(S(=O)(=O)c2ccccc2)CC1`: the IC50 in the series on NCI-H460 is 4.6 nM; in the series on GOTO it was 5.81 nM; in the series on NB1, 3.28 nM; in series [2], 7.35 nM; with SF-268, 2.87 nM; in the series with KB it was 3 nM. Moreover, the concentration for half-maximal inhibition (IC50) in the series on G-361 is 8.62 nM; in the series with SK-MEL-28 it was 6.41 nM; in the series with SK-OV-3, 2.77 nM; with K562, 3 nM; in the series on U-937, 6.2 nM; in the series with HL-60, 4.23 nM. For the same compound, the median lethal dose (LD50) at 24 h in series [1] was 327 mg/kg.
On to `Cl.N=c1[nH]c(=S)[nH]c2nc(SCc3nc4ccccc4[nH]3)nc(-c3ccccc3)c12`, for which the IC50 was 3 nM in the series with NCI-H460; 11.9 nM in the series on GOTO; 3.28 nM with NB1; 2.5 nM in series [2]; 3.5 nM in the series with SF-268; 7.3 nM in the series with KB. In addition, the 50% inhibitory concentration (IC50) was 3.37 nM in the series on G-361; 3.37 nM in the series with SK-MEL-28; 3.5 nM in the series on SK-OV-3; 14.7 nM with K562; 2.8 nM in the series on U-937; 6.75 nM in the series with HL-60. Besides, the LD50 at 24 h in [1] came out at 389 mg/kg.
Take `Cl.N=c1[nH]c(=O)[nH]c2nc(SCc3nc4ccccc4[nH]3)nc(-c3ccccc3)c12`: the IC50 is 2.84 nM in the series on NCI-H460; 8.9 nM in the series with GOTO; 11.3 nM with NB1; 2.7 nM in series [2]; 2.84 nM with SF-268; 2.5 nM in the series with KB. Further, the IC50 was 3.2 nM with G-361; 8.9 nM with SK-MEL-28; 3.2 nM in the series on SK-OV-3; 14.7 nM in the series with K562; 2.87 nM with U-937; 3.1 nM in the series on HL-60. In [1], the LD50 at 24 h was determined as 346 mg/kg.

Source of the values: ChEMBL document CHEMBL1165908, “Novel benzimidazole-pyrimidine conjugates as potent antitumor agents” (Eur J Med Chem, 2010).
